Assay results as given in ChEMBL document CHEMBL4342471, “Discovery of Thieno[2,3-d]pyrimidine-Based Hydroxamic Acid Derivatives as Bromodomain-Containing Protein 4/Histone Deacetylase Dual Inhibitors Induce Autophagic Cell Death in Colorectal Carcinoma Cells” (J Med Chem, 2020).
The source made the active and inactive calls. No cut-off for these calls is given here.

What was measured:
HCT-116 [1] = assay: Effect on histone H3 expression level in human HCT116 cells at 0.2 to 0.5 uM measured after 24 hrs by Western blot analysis; type: functional, cell-based
[2] = target: Bromodomain testis-specific protein (Homo sapiens, UniProt Q58F21); assay: Inhibition of human recombinant His-tagged BRDT BD1 domain expressed in Escherichia coli BL21(DE3)-R3-pRARE2 cells by AlphaScreen assay
[3] = Tmax in Sprague-Dawley rat at 30 mg/kg, po measured up to 1440 mins by UPLC-QTOF/MS analysis; type: ADME, organism-based; conditions: in vivo
HCT-116 [4] = assay: Induction of apoptosis in human HCT116 cells assessed as early apoptotic cells at 0.5 uM by Annexin-V FITC/propidium iodide staining-based flow cytometry (reference value: 2.8 %); type: functional
[5] = target: T1, Bromodomain-containing protein 4 (Homo sapiens, UniProt O60885); assay: Inhibition of BRD4 in human HCT116 cells transfected with ATG5 siRNA assessed as induction of autophagy by measuring LC3 cleavage at 0.5 uM by Western blot analysis; type: cell-based
Outline: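 HCT-116 cells first transfected with ATG5 siRNA or scramble siRNA; after silencing, exposed to 0.5 µM test agent or normal saline, then ATG5, AMPKα, p-AMPKα, p62 and LC3 protein assessed by western blot.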

[6] = Half life in Sprague-Dawley rat at 30 mg/kg, po measured up to 1440 mins by UPLC-QTOF/MS analysis; type: ADME, organism-based; conditions: in vivo
HCT-116 [7] = assay: Antitumor activity against human HCT116 cells xenografted in orally dosed BALB/cAnNCrl mouse assessed as reduction in tumor volume administered on day 1 to day 19 relative to control; type: functional, organism-based
Outline: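 HCT-116 xenografts in mice were given the test agent orally at 15 or 30 mg/kg, with a saline control group, over 19 days. Tumor volume was followed during treatment and tumors were weighed at the end. Body weight was monitored. Inhibition is expressed as treatment-to-control (T/C) ratio.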

[8] = Toxicity in BALB/cAnNCrl mouse xenografted with human HCT116 cells assessed as effect on liver morphological changes at 15 to 30 mg/kg, po administered on day 1 to day 19 measured on day 19 by hematoxylin and eosin staining based assay; type: organism-based; conditions: in vivo
Outline: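 HCT-116 xenograft mice dosed orally at 15 or 30 mg/kg for 19 days, saline as vehicle control; body weights tracked, and main organs sectioned and H&E-stained at study end.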

Histone deacetylase 11 = Histone deacetylase 11 (Homo sapiens, UniProt Q96DB2); assay: Inhibition of HDAC11 (unknown origin) using biotinylated histone H3 KAc peptide (1 to 21 residues) as substrate by HTRF assay
HCT-116 [9] = assay: Induction of apoptosis in human HCT116 cells assessed as necrotic cells at 0.5 uM by Annexin-V FITC/propidium iodide staining-based flow cytometry (reference value: 0.304 %); type: functional
HCT-116 [10] = assay: Induction of apoptosis in human HCT116 cells assessed as viable cells at 0.5 uM by Annexin-V FITC/propidium iodide staining-based flow cytometry (reference value: 93.4 %); type: functional; conditions: read-out: Activity
[11] = target: Bromodomain-containing protein 2 (Homo sapiens, UniProt P25440); assay: Inhibition of human recombinant His-tagged BRD2 BD1 domain expressed in Escherichia coli BL21(DE3)-R3-pRARE2 cells by AlphaScreen assay
[12] = Half life in Sprague-Dawley rat at 30 mg/kg, iv administered as bolus dose measured up to 1440 mins by UPLC-QTOF/MS analysis; type: ADME, organism-based; conditions: in vivo
[13] = target: T1, Bromodomain-containing protein 4; assay: Inhibition of BRD4 in human HCT116 cells assessed as induction of autophagic flux by measuring accumulation of LC3-II at 0.5 uM after 24 hrs in presence of auto-phagolysosome inhibitor, bafilomycin-A1 by Western blot analysis; type: cell-based
Outline: (§1)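 HCT-116 cells received 0.5 μM compound with or without bafilomycin-A1 for 24 hours. LC3 and p62 protein were then analysed by western blot.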

HCT-116 [14] = assay: Antiproliferative activity against human HCT116 cells assessed as reduction in cell viability measured after 24 to 48 hrs by MTT assay; type: functional, cell-based
HCT-116 [15] = assay: Inhibition of colony formation in human HCT116 cells at 0.2 to 0.5 uM incubated for 24 hrs; type: functional, cell-based
Outline: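 HCT-116 colony formation assessed after treatment at 0.2 or 0.5 µM.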

[16] = target: T1, Bromodomain-containing protein 4; assay: Inhibition of BRD4 in human HCT116 cells assessed as induction of autophagy by measuring decrease in p62 expression at 0.2 to 0.5 uM measured after 24 hrs by Western blot analysis; type: cell-based
Homo sapiens = species: Homo sapiens; assay: Inhibition of BRD4/HDAC in human HCT116 cells assessed as increase in caspase 9 cleavage at 0.2 to 0.5 uM measured after 24 hrs by Western blot analysis; type: cell-based
[17] = target: T1, Bromodomain-containing protein 4; assay: Inhibition of BRD4 in human HCT116 cells assessed as induction of autophagic flux by measuring accumulation of p62 at 0.5 uM after 24 hrs in presence of auto-phagolysosome inhibitor, bafilomycin-A1 by Western blot analysis; type: cell-based; outline: as §1
SW-620 = assay: Antiproliferative activity against human SW620 cells assessed as reduction in cell viability measured after 24 to 48 hrs by MTT assay; type: functional, cell-based
HCT-116 [18] = assay: Induction of apoptosis in human HCT116 cells assessed as late apoptotic cells at 0.5 uM by Annexin-V FITC/propidium iodide staining-based flow cytometry (reference value: 3.51 %); type: functional
LoVo = assay: Cytotoxicity against human LoVo cells assessed as reduction in cell viability; type: functional, cell-based
Outline: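 Antiproliferative IC50 values were measured by MTT assay across a panel of colorectal carcinoma cell lines and normal colorectal epithelial cells.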

[19] = target: T1, Bromodomain-containing protein 4; assay: Inhibition of human recombinant His-tagged BRD4 BD1 domain using H-SGRGK(Ac)GGK(Ac)GLGK-(Ac)GGAK(Ac)RHRK(Biotin)-OH as substrate preincubated with enzyme for 30 mins followed by substrate addition measured after 30 mins by AlphaScreen assay
[20] = AUC (0 to infinity) in Sprague-Dawley rat at 30 mg/kg, po measured up to 1440 mins by UPLC-QTOF/MS analysis; type: ADME, organism-based; design: dose 30 mg/kg, route oral, time infinity; conditions: in vivo
HCT-116 [21] = assay: Induction of apoptosis in human HCT116 cells assessed as necrotic cells at 0.2 uM by Annexin-V FITC/propidium iodide staining-based flow cytometry (reference value: 0.304 %); type: functional
[22] = Tmax in Sprague-Dawley rat at 30 mg/kg, iv administered as bolus dose measured up to 1440 mins by UPLC-QTOF/MS analysis; type: ADME, organism-based; conditions: in vivo
Mus musculus = assay: In vivo inhibition of HDAC in BALB/cAnNCrl mouse xenografted with human HCT116 cells assessed as increase in acetylated histone H3 level in tumor tissue at 15 to 30 mg/kg, po administered on day 1 to day 19 measured on day 19 by immunohistochemical analysis; type: functional, organism-based
Outline: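 HCT-116 xenograft mice were dosed orally at 15 or 30 mg/kg, or 30 mg/kg for reference agents, for 19 days, with vehicle or saline controls. Tumor sections were stained for Ki-67, c-Myc, Ac-H3, BRD4, LC3-II, LIFR and p-STAT3 by immunohistochemistry, and TUNEL staining was used as the apoptosis marker.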

Sequence of Bromodomain-containing protein 2 (P25440 whole entry, the tested form may be a part): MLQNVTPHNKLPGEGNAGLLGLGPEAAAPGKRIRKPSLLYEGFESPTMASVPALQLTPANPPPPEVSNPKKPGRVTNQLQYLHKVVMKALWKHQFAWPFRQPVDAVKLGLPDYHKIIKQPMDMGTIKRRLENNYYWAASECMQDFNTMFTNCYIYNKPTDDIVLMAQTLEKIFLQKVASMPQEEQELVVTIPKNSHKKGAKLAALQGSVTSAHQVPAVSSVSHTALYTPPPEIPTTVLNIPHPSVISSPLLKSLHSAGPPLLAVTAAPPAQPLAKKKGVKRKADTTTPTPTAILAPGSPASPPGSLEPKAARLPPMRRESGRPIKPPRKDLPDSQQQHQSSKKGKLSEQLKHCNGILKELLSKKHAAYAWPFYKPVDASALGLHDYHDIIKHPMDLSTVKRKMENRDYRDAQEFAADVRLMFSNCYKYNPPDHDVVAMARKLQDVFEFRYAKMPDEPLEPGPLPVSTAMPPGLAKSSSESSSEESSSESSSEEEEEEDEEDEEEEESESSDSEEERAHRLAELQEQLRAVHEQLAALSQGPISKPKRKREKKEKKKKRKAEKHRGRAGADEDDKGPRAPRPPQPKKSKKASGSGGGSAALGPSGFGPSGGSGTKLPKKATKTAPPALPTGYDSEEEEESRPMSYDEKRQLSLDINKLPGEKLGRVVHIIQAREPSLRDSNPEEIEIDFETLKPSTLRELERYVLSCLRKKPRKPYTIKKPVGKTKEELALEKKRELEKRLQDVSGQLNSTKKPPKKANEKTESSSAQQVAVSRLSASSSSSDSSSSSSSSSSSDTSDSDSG
Sequence of Histone deacetylase 11 (Q96DB2 whole entry, the tested form may be a part): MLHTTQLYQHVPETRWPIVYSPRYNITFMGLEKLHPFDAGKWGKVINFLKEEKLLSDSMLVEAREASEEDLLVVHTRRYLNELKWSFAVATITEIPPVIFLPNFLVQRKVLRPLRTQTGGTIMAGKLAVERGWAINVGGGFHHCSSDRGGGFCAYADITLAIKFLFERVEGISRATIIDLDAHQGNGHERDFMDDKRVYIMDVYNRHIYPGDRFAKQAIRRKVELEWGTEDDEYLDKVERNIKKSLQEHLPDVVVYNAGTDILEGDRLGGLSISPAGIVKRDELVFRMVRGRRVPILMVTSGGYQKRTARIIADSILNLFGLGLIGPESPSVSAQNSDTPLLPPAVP

Cc1cc(-c2nc3sc4c(c3c(=O)[nH]2)CCN(C)C4)cc(C)c1OCCCCCC(=O)NO
Activity (HCT-116 [1]): inactive | IC50 [2]: > 20 µM | Tmax [3]: 1.53 h | Activity (HCT-116 [4]): 9.54% | inhibition [5]: inactive | half-life [6]: 4.8 h | Activity (HCT-116 [7]): Dose-dependent effect | Activity [8]: Non-Toxic | IC50 (Histone deacetylase 11): > 10 µM | Activity (HCT-116 [9]): 9.75% | viability at 0.5 µM (HCT-116 [10]): 44.9% | IC50 [11]: 16.4 µM | half-life [12]: 2.48 h | inhibition [13]: inactive | IC50 (HCT-116 [14]): 0.45 µM | inhibition (HCT-116 [15]): Active | inhibition [16]: Active | inhibition (Homo sapiens): Active | inhibition [17]: inactive | IC50 (SW-620): 1.78 µM | Activity (HCT-116 [18]): 35.8% | Activity (LoVo): Active | IC50 [19]: 1.1 µM | AUC(0-inf) [20]: 63300 ng·h/mL | Activity (HCT-116 [21]): 7.01% | Tmax [22]: 7.2 min | inhibition (Mus musculus): Active
